Publication PMC7178755 (Toxicology and applied pharmacology, 2019)
“And” between values parts separate entries of the source, which are not always exact repeats. Equal values may be shown once.

How the values were obtained:
[1] = free BPAF; rats; single gavage 20 and 100 mg/kg; ref Li et al. (2013); cited from earlier work
[2] = Plasma toxicokinetics after single gavage administration in mice; assay type: in vivo, B6C3F1/N mice; settings: for half-life / AUC(0-inf) / Cmax / Tmax / bioavailability: 34 mg/kg; for bioavailability: AUC/Dose (oral) ÷ AUC/Dose (IV) x 100
[3] = tested on: hepatocytes from humans and rodents; settings: ref Waidyanatha et al., 2015, cited from earlier work
[4] = rat, sex and strain not specified; ref Halocarbon, 2008; cited from earlier work
[5] = rat uterotrophic assay; administered orally; ref Conley et al., 2016; cited from earlier work
[6] = Plasma toxicokinetics after single gavage administration in rats; assay type: in vivo, Harlan Sprague Dawley rats; settings: for bioavailability / Tmax / AUC(0-inf) / Cmax / half-life: rat, po; for bioavailability / Tmax / AUC(0-inf) / Cmax / half-life / Cl1_F / Cl2_F / K12 / K21 / V1_F / V2_F: plasma; for half-life / Cl1_F / Cl2_F / K12 / K21 / V1_F / V2_F: mean (SE)
[7] = Plasma toxicokinetics after single intravenous administration in mice; assay type: in vivo, B6C3F1/N mice; settings: for AUC(0-inf) / Cmax / Vd / half-life: B6C3F1/N, mouse, iv, 34 mg/kg; for half-life / Cl1 / Cl2 / K12 / K21 / V1 / V2: free BPAF, 34 mg/kg IV, mean (SE)
[8] = Gavage toxicokinetics, summary statements over rats and mice; assay type: in vivo; settings: rat, mouse, plasma, po
Summary of the method: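 Single gavage doses in corn oil were given to male and female rats (9–10 wk; 34, 110, 340 mg/kg) and B6C3F1/N mice (10–11 wk; 34 mg/kg), with a 34 mg/kg IV tail-vein reference. Plasma was sampled from 5 min to 48 h. Free and total (enzyme-deconjugated) test compound was quantitated. F = dose-adjusted oral/IV free AUC0−∞; half-life taken as K10 half-life from compartmental fits.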

[9] = female, B6C3F1/N, mouse, plasma, po
[10] = free BPAF, female B6C3F1/N mice, 34 mg/kg gavage
[11] = free BPAF, female mice, 34 mg/kg gavage, plasma, mean (SE)
[12] = free BPAF, male mice, 34 mg/kg gavage, plasma, mean (SE)
[13] = male, B6C3F1/N, mouse, plasma, po
[14] = female, Harlan Sprague Dawley (Hsd:Sprague Dawley SD), 34 mg/kg
[15] = female, Hsd:Sprague Dawley SD, 34 mg/kg
[16] = female, Hsd:Sprague Dawley SD, 110 mg/kg
[17] = female, Hsd:Sprague Dawley SD, 340 mg/kg
[18] = free BPAF, female HSD rats, 34 mg/kg gavage
[19] = free BPAF, female rats, 34 mg/kg gavage
[20] = free BPAF, female rats, 110 mg/kg gavage
[21] = free BPAF, female rats, 340 mg/kg gavage
[22] = free BPAF, male rats, 34 mg/kg gavage
[23] = free BPAF, male rats, 110 mg/kg gavage
[24] = free BPAF, male rats, 340 mg/kg gavage
[25] = male, Hsd:Sprague Dawley SD, 34 mg/kg
[26] = male, Hsd:Sprague Dawley SD, 110 mg/kg
[27] = male, Hsd:Sprague Dawley SD, 340 mg/kg

Oc1ccc(C(c2ccc(O)cc2)(C(F)(F)F)C(F)(F)F)cc1 [BPAF, Bisphenol AF]
Tmax (maximum plasma BPAF concentration observed at) [1]: 1 h
half-life ([2]; both, B6C3F1/N, mouse, plasma, po, elimination half-life, free BPAF, male and female mice, 34 mg/kg gavage): ≤ 4.22 h
AUC(0-inf) [2, 9]: 495 ng·h/mL and 1.47 µM·h
Cmax [2, 9]: 105 ng/mL and 313 nM
Tmax [2, 9]: 0.342 h
half-life ([2]; female, B6C3F1/N, mouse, plasma, po, Alpha Half-life, free BPAF, female mice, 34 mg/kg gavage, mean (SE)): 0.209 h
half-life ([2]; female, B6C3F1/N, mouse, plasma, po, Beta Half-life, free BPAF, female mice, 34 mg/kg gavage, mean (SE)): 9.02 h
bioavailability ([2]; female, B6C3F1/N, mouse, plasma, po, Bioavailability, free BPAF, Female Mice, 34 mg/kg gavage): 3%
half-life ([2]; female, B6C3F1/N, mouse, plasma, po, K10 Half-Life, free BPAF, female mice, 34 mg/kg gavage, mean (SE)): 1.33 h
bioavailability ([2]; free BPAF, Female Mice, 34 mg/kg gavage): 3.13%
bioavailability ([2]; free BPAF, Male Mice, 34 mg/kg gavage): 5.64%
Dose-normalized AUC0−∞ [2, 10]: 14.6 (nmol.h/mL)/(mmol/kg)
Dose-normalized Cmax [2, 10]: 3.099 (nmol/mL)/(mmol/kg)
Cl1_F [2, 11]: 68.7 (22.5) L/h/kg
Cl2_F [2, 11]: 313 (17400) L/h /kg
K12 [2, 11]: 2.38 (899) 1/h
K21 [2, 11]: 0.487 (0.497) 1/h
V1_F [2, 11]: 131 (42200) L/kg
V2_F [2, 11]: 642 (35300) L/kg
Cl1_F [2, 12]: 80.0 (22.5) L/h/kg
Cl2_F [2, 12]: 13.2 (226) L/h /kg
K12 [2, 12]: 0.0271 (0.476) 1/h
K21 [2, 12]: 0.369 (5.1) 1/h
V1_F [2, 12]: 487 (238) L/kg
AUC(0-inf) [2, 13]: 425 ng·h/mL
Cmax [2, 13]: 64.1 ng/mL
Tmax [2, 13]: 0.455 h
half-life ([2]; male, B6C3F1/N, mouse, plasma, po, Alpha Half-life, free BPAF, male mice, 34 mg/kg gavage, mean (SE)): 1.67 h
half-life ([2]; male, B6C3F1/N, mouse, plasma, po, Beta Half-life, free BPAF, male mice, 34 mg/kg gavage, mean (SE)): 4.73 h
bioavailability ([2]; male, B6C3F1/N, mouse, plasma, po, Bioavailability, free BPAF, Male Mice, 34 mg/kg gavage): ~6%
half-life ([2]; male, B6C3F1/N, mouse, plasma, po, K10 Half-Life, free BPAF, male mice, 34 mg/kg gavage, mean (SE)): 4.22 h
clearance compared with BPA ([3]; hepatocytes from humans and rodents, in vitro): cleared more slowly than BPA
clearance rank order between species ([3]; hepatocytes in vitro): rat > mouse > human
oral LD50 [4]: 3400 mg/kg
ED50 [5]: 209.1 mg/kg/day
bioavailability ([6]; both, Hsd:Sprague Dawley SD): ~1%
Tmax ([6]; both, Hsd:Sprague Dawley SD, 34 mg/kg): 0.767 to 0.812 h
AUC(0-inf) [6, 14]: 1.37 µM·h
Cmax [6, 14]: 142 nM
bioavailability [6, 14]: 1.02%
bioavailability ([6]; female, Harlan Sprague Dawley (Hsd:Sprague Dawley SD), 340 mg/kg): 1.06%
Tmax ([6]; female, Hsd:Sprague Dawley SD): 0.767 to 1.34 h
AUC(0-inf) [6, 15]: 461 ng·h/mL
Cmax [6, 15]: 47.4 ng/mL
Tmax [6, 15]: 0.767 h
half-life ([6]; female, Hsd:Sprague Dawley SD, 34 mg/kg, Alpha Half-life, free BPAF, female rats, 34 mg/kg gavage): 0.384 h
half-life ([6]; female, Hsd:Sprague Dawley SD, 34 mg/kg, Beta Half-life, free BPAF, female rats, 34 mg/kg gavage): 8.68 h
half-life ([6]; female, Hsd:Sprague Dawley SD, 34 mg/kg, K10 Half-Life, free BPAF, female rats, 34 mg/kg gavage): 3.35 h
AUC(0-inf) [6, 16]: 1470 ng·h/mL
Cmax [6, 16]: 245 ng/mL
Tmax [6, 16]: 0.658 h
AUC(0-inf) [6, 17]: 4810 ng·h/mL
Cmax [6, 17]: 555 ng/mL
Tmax [6, 17]: 1.34 h
Dose-normalized AUC0−∞ [6, 18]: 13.6 (nmol.h/mL)/(mmol/kg)
Dose-normalized Cmax [6, 18]: 1.406 (nmol/mL)/(mmol/kg)
Cl1_F [6, 19]: 73.8 (13.3) L/h/kg
Cl2_F [6, 19]: 350 (4650) L/h /kg
K12 [6, 19]: 0.981 (31.1) 1/h
K21 [6, 19]: 0.698 (1.29) 1/h
V1_F [6, 19]: 357 (6600) L/kg
V2_F [6, 19]: 502 (5820) L/kg
Cl1_F [6, 20]: 74.7 (13.4) L/h/kg
Cl2_F [6, 20]: 194 (503) L/h /kg
K12 [6, 20]: 1.07 (19.3) 1/h
K21 [6, 20]: 0.215 (0.115) 1/h
V1_F [6, 20]: 181 (2810) L/kg
V2_F [6, 20]: 899 (2050) L/kg
Cl1_F [6, 21]: 70.7 (94.0) L/h/kg
Cl2_F [6, 21]: 101 (180) L/h /kg
K12 [6, 21]: 0.433 (15.4) 1/h
K21 [6, 21]: 0.0391 (0.0929) 1/h
V2_F [6, 21]: 2580 (6150) L/kg
Cl1_F [6, 22]: 85.2 (20.0) L/h/kg
Cl2_F [6, 22]: 193 (24800) L/h /kg
K12 [6, 22]: 0.849 (604) 1/h
K21 [6, 22]: 0.257 (0.137) 1/h
V1_F [6, 22]: 227 (132000) L/kg
V2_F [6, 22]: 752 (966600) L/kg
Cl1_F [6, 23]: 89.1 (52.4) L/h/kg
Cl2_F [6, 23]: 122 (2520) L/h /kg
K12 [6, 23]: 0.402 (62.7) 1/h
K21 [6, 23]: 0.0972 (0.207) 1/h
V1_F [6, 23]: 304 (41100) L/kg
V2_F [6, 23]: 1260 (23900) L/kg
Cl1_F [6, 24]: 70.3 (20.8) L/h/kg
Cl2_F [6, 24]: 36.9 (1910) L/h /kg
K12 [6, 24]: 0.156 (49.5) 1/h
K21 [6, 24]: 0.0814 (0.223) 1/h
V1_F [6, 24]: 237 (62900) L/kg
V2_F [6, 24]: 454 (24400) L/kg
bioavailability ([6]; male, Harlan Sprague Dawley (Hsd:Sprague Dawley SD), 34 mg/kg): 0.88%
bioavailability ([6]; male, Harlan Sprague Dawley (Hsd:Sprague Dawley SD), 110 mg/kg): 0.84%
bioavailability ([6]; male, Harlan Sprague Dawley (Hsd:Sprague Dawley SD), 340 mg/kg): 1.07%
Tmax ([6]; male, Hsd:Sprague Dawley SD): 0.812 to 2.3 h
AUC(0-inf) [6, 25]: 399 ng·h/mL
Cmax [6, 25]: 60.7 ng/mL
Tmax [6, 25]: 0.812 h
half-life ([6]; male, Hsd:Sprague Dawley SD, 34 mg/kg, Alpha Half-life, free BPAF, male rats, 34 mg/kg gavage): 0.491 h
half-life ([6]; male, Hsd:Sprague Dawley SD, 34 mg/kg, Beta Half-life, free BPAF, male rats, 34 mg/kg gavage): 10.2 h
half-life ([6]; male, Hsd:Sprague Dawley SD, 34 mg/kg, K10 Half-Life, free BPAF, male rats, 34 mg/kg gavage): 1.85 h
AUC(0-inf) [6, 26]: 1230 ng·h/mL
Cmax [6, 26]: 142 ng/mL
Tmax [6, 26]: 1.43 h
AUC(0-inf) [6, 27]: 4830 ng·h/mL
Cmax [6, 27]: 552 ng/mL
Tmax [6, 27]: 2.2 h
AUC(0-inf) ([7]; female): 15800 ng·h/mL
Cmax ([7]; female): 92300 ng/mL
Vd ([7]; female): 1.36 L/kg
half-life ([7]; female, Alpha half-life, female mice): 0.106 h
half-life ([7]; female, Beta half-life, female mice): 3.03 h
half-life ([7]; female, K10 Half-Life, female mice): 0.119 h
Cl1 ([7]; female mice): 2.15 (0.426) L/h/kg
Cl2 ([7]; female mice): 0.256 (0.108) L/h /kg
K12 ([7]; female mice): 0.696 (0.190) 1/h
K21 ([7]; female mice): 0.257 (0.0225) 1/h
V1 ([7]; female mice): 0.368 (0.129) L/kg
V2 ([7]; female mice): 0.995 (0.388) L/kg
Cl1 ([7]; male mice): 4.51 (0.547) L/h/kg
Cl2 ([7]; male mice): 0.860 (0.324) L/h /kg
K12 ([7]; male mice): 0.189 (0.0802) 1/h
K21 ([7]; male mice): 0.227 (0.0304) 1/h
V1 ([7]; male mice): 4.54 (1.06) L/kg
V2 ([7]; male mice): 3.78 (1.10) L/kg
AUC(0-inf) ([7]; male): 7540 ng·h/mL
Cmax ([7]; male): 7490 ng/mL
Vd ([7]; male): 8.32 L/kg
half-life ([7]; male, Alpha half-life, male mice): 0.566 h
half-life ([7]; male, Beta half-life, male mice): 3.76 h
half-life ([7]; male, K10 Half-Life, male mice): 0.698 h
half-life ([8]; Hsd:Sprague Dawley SD (rats), B6C3F1/N (mice)): ≤ 4.22 h
half-life ([8]; female, Harlan Sprague Dawley (rats) and B6C3F1/N (mice), 34 mg/kg): ~9 h
